Experimental data from ChEMBL document CHEMBL4007465, “1,4-Substituted Triazoles as Nonsteroidal Anti-Androgens for Prostate Cancer Treatment” (J Med Chem, 2017).
Active and inactive are the calls of the source. The rule behind the calls is not given here.

Assays:
[1] = target: T1, Androgen receptor (Homo sapiens) (UniProt P10275)
T1 sequence (whole entry): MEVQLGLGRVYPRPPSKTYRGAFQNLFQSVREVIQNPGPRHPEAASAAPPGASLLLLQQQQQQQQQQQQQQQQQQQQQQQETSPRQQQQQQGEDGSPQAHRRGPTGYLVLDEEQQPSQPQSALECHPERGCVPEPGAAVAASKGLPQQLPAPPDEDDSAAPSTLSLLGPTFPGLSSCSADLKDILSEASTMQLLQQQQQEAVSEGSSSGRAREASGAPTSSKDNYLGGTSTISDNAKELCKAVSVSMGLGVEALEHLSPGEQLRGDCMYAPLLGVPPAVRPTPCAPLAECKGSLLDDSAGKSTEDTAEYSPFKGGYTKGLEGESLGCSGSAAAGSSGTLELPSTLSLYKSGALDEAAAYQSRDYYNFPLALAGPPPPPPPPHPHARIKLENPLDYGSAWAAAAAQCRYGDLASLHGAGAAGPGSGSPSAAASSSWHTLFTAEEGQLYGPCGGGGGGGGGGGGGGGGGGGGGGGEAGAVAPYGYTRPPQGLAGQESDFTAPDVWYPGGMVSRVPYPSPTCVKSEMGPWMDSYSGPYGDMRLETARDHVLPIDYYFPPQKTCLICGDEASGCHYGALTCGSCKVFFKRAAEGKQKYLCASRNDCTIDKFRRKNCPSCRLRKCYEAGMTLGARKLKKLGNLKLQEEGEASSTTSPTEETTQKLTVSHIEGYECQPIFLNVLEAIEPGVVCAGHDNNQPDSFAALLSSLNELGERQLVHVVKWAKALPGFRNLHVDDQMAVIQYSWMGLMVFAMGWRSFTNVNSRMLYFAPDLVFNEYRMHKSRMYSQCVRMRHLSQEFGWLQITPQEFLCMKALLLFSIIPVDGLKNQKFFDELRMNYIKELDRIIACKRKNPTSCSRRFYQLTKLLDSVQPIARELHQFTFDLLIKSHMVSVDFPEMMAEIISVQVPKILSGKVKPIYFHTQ

[2] = target: T1, Androgen receptor (Homo sapiens); experiment: Antagonist activity at androgen receptor in human LNCAP cells assessed as reduction in PSA mRNA expression at 10 uM after 24 hrs by RT-qPCR analysis relative to control; type: cell-based
How it was run: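 LNCaP cells treated 24 h after seeding with 10 μM compound for 24 h at 37 °C. RNA extracted, cDNA made from equal RNA amounts, then SYBR Green RT-qPCR for PSA. Normalised to 18S rRNA, relative levels by comparative Ct method versus untreated cells. Run in triplicate.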

Mus musculus [3] = experiment: Toxicity in nude CD1 mouse xenografted with human CW22Rv1 cells assessed as body weight loss at 50 mg/kg administered through oral gavage dosed qd for 5 days a week for 3 weeks; type: organism-based; details: in vivo
How it was run: (§1)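 Male CD-1 nude (nu/nu) mice, 8 weeks old, given 5 × 10^6 CW22Rv1 cells in saline s.c. in the right flank on day 0. Randomized, 5 per group. From day 1, before tumors were palpable, 50 mg/kg by oral gavage at 10 mL/kg in DMSO/Cremophor/PBS (10/5/85), qdx5/wx3w. Vehicle controls. Tumor volume by caliper as a × b²/2. TVI is the maximum value. Body weight loss monitored.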

[4] = Antitumor activity against human CW22Rv1 cells xenografted in nude CD1 mouse assessed as tumor volume inhibition at 50 mg/kg administered through oral gavage dosed qd for 5 days a week measured on day 7; type: functional
How it was run: as §1

[5] = Antagonist activity at androgen receptor V7 mutant in human CW22Rv1 cells assessed as cell growth inhibition after 72 hrs by SRB assay; type: cell-based
Mus musculus [6] = experiment: Toxicity in nude CD1 mouse xenografted with human CW22Rv1 cells assessed as mortality at 50 mg/kg administered through oral gavage dosed qd for 5 days a week for 3 weeks; type: organism-based; details: in vivo
How it was run: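 Eight-week-old male CD-1 nude mice, 5 per group, given CW22Rv1 cells (5 × 10^6 in saline) sc in right flank on day 0. From day 1, oral gavage at 50 mg/kg (10 mL/kg) in DMSO/Cremophor/PBS (10/5/85), daily 5 days/week for 3 weeks. Vehicle controls. Toxicity scored as deaths per group, with body weight loss.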

[7] = system: Homo sapiens [UNDEFINED MUTATION]; experiment: Antagonist activity at androgen receptor V7 mutant in human CW22Rv1 cells assessed as cell death after 144 hrs by SRB assay; type: cell-based
How it was run: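 CW22Rv1 (RPMI 1640, 10% FBS, 1% glutamine) plated at 1700 cells/well; 24 h after seeding, drug exposure 0.02–20 μM for 144 h. Sulforhodamine B read at 490 nm. LC50 = concentration killing 50% of cells, i.e. OD treated below OD at time of drug addition (Monks formula). Octuplicate wells, three independent experiments, mean ± SD.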

Homo sapiens [8] = organism: Homo sapiens; experiment: Potency index, ratio of (R)-bicalutamide IC50 to compound IC50 for antagonist activity at AR V7 mutant in human CW22Rv1 cells assessed as cell growth inhibition; type: cell-based
How it was run: (§2)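 CW22Rv1 growth-inhibition assay: cells exposed 24 h after seeding to 0.5–100 μM for 72 h, then counted with a Coulter counter. IC50 is the concentration causing 50% growth inhibition, taken from dose–response curves. Run in triplicate, three independent experiments, mean ± SD. Ratios divide the reference IC50 by the compound IC50.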

Homo sapiens [9] = organism: Homo sapiens; experiment: Potency index, ratio of enzalutamide IC50 to compound IC50 for antagonist activity at AR V7 mutant in human CW22Rv1 cells assessed as cell growth inhibition; type: cell-based
How it was run: as §2

[10] = target: T1, Androgen receptor (Homo sapiens); experiment: Antagonist activity at androgen receptor in human LNCAP cells assessed as cell death after 144 hrs by SRB assay; type: cell-based
How it was run: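 LNCaP cells in RPMI with 10% FBS and 1% glutamine, 5000 cells/well, exposed 24 h after seeding for 144 h to 0.02–20 μM. Read by SRB, OD 490 nm. LC50 is the concentration killing 50% of cells, i.e. treated OD below time-zero OD, per the Monks formula. Octuplicate wells, three independent experiments, mean ± SD.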

[11] = system: Homo sapiens [UNDEFINED MUTATION]; experiment: Antagonist activity at androgen receptor V7 mutant in human CW22Rv1 cells assessed as cell growth inhibition after 144 hrs by SRB assay; type: cell-based
How it was run: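 SRB assay on CW22Rv1 cells grown in RPMI 1640 with 10% FBS and 1% glutamine. Cells plated at 1700/well and exposed 24 h after seeding for 144 h to 0.02–20 μM. OD read at 490 nm. GI50 is the concentration giving 50% growth inhibition by the Monks formula relative to time-zero and untreated OD. Octuplicate wells, three independent experiments, mean ± SD.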

| Structure (SMILES) | inhibition [2] | further results |
| --- | --- | --- |
| N#Cc1ccc(-n2cc(CSc3ccc(F)cc3)nn2)cc1C(F)(F)F | > 65% | GI50 [1]: 16.8 µM |
| N#Cc1ccc(-n2cc(-c3cccc(C(F)(F)F)c3F)nn2)cc1C(F)(F)F | inactive |  |
| N#Cc1ccc(-n2cc(COc3cccc(C(F)(F)F)c3)nn2)cc1C(F)(F)F | inactive |  |
| N#Cc1ccc(-n2cc(COc3cccc(C(F)(F)F)c3F)nn2)cc1C(F)(F)F | inactive |  |
| N#Cc1ccc(-n2cc(COc3ccccc3)nn2)cc1C(F)(F)F | > 65% |  |
| N#Cc1ccc(-n2cc(COc3ccccc3[N+](=O)[O-])nn2)cc1C(F)(F)F | > 65% |  |
| N#Cc1ccc(NC(=O)Cn2cc(COc3ccc(F)cc3)nn2)cc1C(F)(F)F | inactive |  |
| CNC(=O)c1ccc(N2C(=S)N(c3ccc(C#N)c(C(F)(F)F)c3)C(=O)C2(C)C)cc1F [ENZALUTAMIDE] |  | Activity (Mus musculus [3]): 0%; %max [4]: 43%; IC50 [5]: 35.8 µM; Activity (Mus musculus [6]): Non-Toxic |
| C[C@](O)(CS(=O)(=O)c1ccc(F)cc1)C(=O)Nc1ccc(C#N)c(C(F)(F)F)c1 [(R)-BICALUTAMIDE] |  | IC50 [5]: 31.3 µM |
| N#Cc1ccc(OCc2cn(-c3ccc(C#N)c(C(F)(F)F)c3)nn2)cc1 | > 65% |  |
| N#Cc1ccc(-n2cc(-c3cccc(Cl)c3F)nn2)cc1C(F)(F)F | inactive |  |
| N#Cc1ccc(-n2cc(COc3ccc([N+](=O)[O-])cc3C(F)(F)F)nn2)cc1C(F)(F)F | inactive |  |
| N#Cc1ccc(OCc2cn(CC(=O)Nc3ccc(C#N)c(C(F)(F)F)c3)nn2)cc1 | 70% | GI50 [1]: 6.42 µM |
| N#Cc1ccc(-n2nnc(COc3ccc([N+](=O)[O-])cc3C(F)(F)F)c2I)cc1C(F)(F)F | inactive |  |
| N#Cc1ccc(-n2cc(-c3cccc(F)c3F)nn2)cc1C(F)(F)F | 38% |  |
| N#Cc1ccc(-n2cc(COc3ccc(F)cc3)nn2)cc1C(F)(F)F | > 65% | GI50 [1]: 19.2 µM |
| N#Cc1ccc(-n2cc(COc3ccc(F)c(C(F)(F)F)c3)nn2)cc1C(F)(F)F | inactive |  |
| N#Cc1ccc(-n2cc(COc3ccc([N+](=O)[O-])cc3)nn2)cc1C(F)(F)F | > 65% |  |
| N#Cc1ccc(-n2cc(COc3ccc(C(F)(F)F)cc3)nn2)cc1C(F)(F)F | inactive |  |
| N#Cc1ccc(NC(=O)Cn2cc(CSc3ccc(F)cc3)nn2)cc1C(F)(F)F | inactive |  |
| CC(O)c1c(COc2ccc(C#N)cc2)nnn1-c1ccc(C#N)c(C(F)(F)F)c1 (stereo not given) | > 65% |  |
| O=[N+]([O-])c1ccc(OCc2cn(-c3cccc(C(F)(F)F)c3)nn2)c(C(F)(F)F)c1 | inactive |  |
| N#Cc1ccccc1OCc1cn(-c2ccc(C#N)c(C(F)(F)F)c2)nn1 | > 65% |  |
| N#Cc1ccc(OCc2cn(CC(=O)Nc3ccc(Cl)c(C(F)(F)F)c3)nn2)cc1 | inactive | Activity (Mus musculus [3]): 0%; LC50 [7]: 23.1 µM; GI50 [1]: 5.09 µM; Ratio IC50 (Homo sapiens [8]): 3.8; %max [4]: 60%; Ratio IC50 (Homo sapiens [9]): 4.4; IC50 [5]: 8.14 µM; Activity (Mus musculus [6]): Non-Toxic; GI50 [10]: 15.7 µM; GI50 [11]: 8.25 µM |
